Four compounds from ChEMBL document CHEMBL2380223, “A thiocarbamate inhibitor of endothelial lipase raises HDL cholesterol levels in mice” (Bioorg Med Chem Lett, 2013) can be followed below.

The source made the active and inactive calls. The rule behind the calls is not given here.

The target of series [1] is T1, Endothelial lipase (Mus musculus, UniProt Q9WVG5).
T1 sequence (Q9WVG5 whole entry): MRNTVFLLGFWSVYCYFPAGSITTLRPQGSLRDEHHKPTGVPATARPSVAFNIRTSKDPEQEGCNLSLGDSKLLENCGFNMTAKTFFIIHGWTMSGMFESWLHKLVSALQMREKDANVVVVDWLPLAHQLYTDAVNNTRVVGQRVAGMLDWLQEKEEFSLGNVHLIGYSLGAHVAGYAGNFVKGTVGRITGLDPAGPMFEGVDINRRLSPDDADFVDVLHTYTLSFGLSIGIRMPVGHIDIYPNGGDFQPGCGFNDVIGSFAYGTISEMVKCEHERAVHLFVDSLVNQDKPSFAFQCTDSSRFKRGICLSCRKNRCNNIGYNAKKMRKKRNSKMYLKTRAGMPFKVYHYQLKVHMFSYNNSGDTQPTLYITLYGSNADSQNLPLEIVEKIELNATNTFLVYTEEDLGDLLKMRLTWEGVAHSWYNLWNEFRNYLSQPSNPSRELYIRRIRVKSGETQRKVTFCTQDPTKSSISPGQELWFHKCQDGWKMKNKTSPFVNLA
The series can be described thus: Inhibition of mouse EL expressed in HEK293 cells using PED-A1 as substrate by spectrophotometry. The format is cell-based.

In series [2] the target is T2, Endothelial lipase (Homo sapiens, UniProt Q9Y5X9).
T2 sequence (Q9Y5X9 whole entry): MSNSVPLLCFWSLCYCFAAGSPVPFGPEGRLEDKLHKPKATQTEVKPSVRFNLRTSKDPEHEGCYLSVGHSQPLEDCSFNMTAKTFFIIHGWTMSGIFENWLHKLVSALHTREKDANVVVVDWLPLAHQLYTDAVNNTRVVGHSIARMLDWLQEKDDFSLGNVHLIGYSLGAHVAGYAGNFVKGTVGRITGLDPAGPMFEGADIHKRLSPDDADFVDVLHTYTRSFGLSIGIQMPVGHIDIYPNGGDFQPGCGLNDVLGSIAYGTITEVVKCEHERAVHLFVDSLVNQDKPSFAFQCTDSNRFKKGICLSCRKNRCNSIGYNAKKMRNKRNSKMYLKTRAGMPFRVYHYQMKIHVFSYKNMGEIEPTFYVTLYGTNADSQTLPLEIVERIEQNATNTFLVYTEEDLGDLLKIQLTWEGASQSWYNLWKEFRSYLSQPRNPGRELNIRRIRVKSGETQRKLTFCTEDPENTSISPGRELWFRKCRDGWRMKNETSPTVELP
The series can be described thus: (§1) Time dependent inhibition of human EL (19 to 500) expressed in HEK293 cells using PED-A1 as substrate by spectrophotometry. The format is cell-based.

In series [3] the test system is Mus musculus. The experiment in a line: Increase in plasma HDL-C level in C57BL/6J HL-/- mouse at 30 mg/kg, ip administered for 2 days followed by a dose on 3rd day morning measured 1 hr post last dose relative to vehicle-treated control. The format is functional. To be noted: route intraperitoneal. In outline:
(§2)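 C57BL/6J HL-/- (hepatic lipase knockout) mice dosed intraperitoneally with compound or vehicle for three days, at 10, 30 and 100 mg/kg. Plasma lipoproteins, including HDL-C, measured 1 h after the last dose. Percent increase is calculated against vehicle-treated controls, with significance testing between groups.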

Another series relates to Plasma. The series can be described thus: Plasma concentration in ip dosed C57BL/6J HL-/- mouse administered for 3 days measured 1 hr post last dose. The format is ADME, organism-based. The settings on record: in vivo. In outline: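 In HL-/- mice given intraperitoneal doses (10, 30, 100 mg/kg) for three days, plasma compound concentrations were measured 1 h after the final dose. In individual animals, these were correlated with plasma HDL-C and phospholipids.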

In series [4] the target is T3, Hepatic triacylglycerol lipase (Homo sapiens, UniProt P11150).
T3 sequence (P11150 whole entry): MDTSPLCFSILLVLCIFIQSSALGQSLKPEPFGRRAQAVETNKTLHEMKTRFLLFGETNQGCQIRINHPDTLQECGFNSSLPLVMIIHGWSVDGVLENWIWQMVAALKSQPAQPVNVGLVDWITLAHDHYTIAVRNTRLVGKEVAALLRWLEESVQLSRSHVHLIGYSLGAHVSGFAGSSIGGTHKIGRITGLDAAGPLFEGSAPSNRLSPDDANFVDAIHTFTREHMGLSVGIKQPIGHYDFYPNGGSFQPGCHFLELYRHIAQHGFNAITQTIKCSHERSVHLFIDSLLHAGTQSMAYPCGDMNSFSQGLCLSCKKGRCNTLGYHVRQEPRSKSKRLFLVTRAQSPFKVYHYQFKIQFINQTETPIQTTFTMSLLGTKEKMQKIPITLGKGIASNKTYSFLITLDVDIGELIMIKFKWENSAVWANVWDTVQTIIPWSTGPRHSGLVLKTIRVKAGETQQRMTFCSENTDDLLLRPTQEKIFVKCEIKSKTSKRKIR
The series can be described thus: Inhibition of human HL expressed in HEK293 cells using PED-A1 as substrate by spectrophotometry.

In series [5] the test system is Mus musculus. The experiment in a line: Increase in plasma HDL-C level in C57BL/6J mouse at 100 mg/kg, ip administered for 2 days followed by a dose on 3rd day morning measured 1 hr post last dose relative to vehicle-treated control. The settings on record: route intraperitoneal. The format is functional. In outline:
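C57BL/6J mice given vehicle or compound intraperitoneally, five doses over three days; plasma HDL-C measured 1 h after the last dose. Tested at 100 mg/kg. Change is expressed relative to vehicle controls, as means ± SD, n = 8 per group, with significance tested against the vehicle group.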

A further series addresses T4, Lipoprotein lipase (Homo sapiens, UniProt P06858).
T4 sequence (P06858 whole entry): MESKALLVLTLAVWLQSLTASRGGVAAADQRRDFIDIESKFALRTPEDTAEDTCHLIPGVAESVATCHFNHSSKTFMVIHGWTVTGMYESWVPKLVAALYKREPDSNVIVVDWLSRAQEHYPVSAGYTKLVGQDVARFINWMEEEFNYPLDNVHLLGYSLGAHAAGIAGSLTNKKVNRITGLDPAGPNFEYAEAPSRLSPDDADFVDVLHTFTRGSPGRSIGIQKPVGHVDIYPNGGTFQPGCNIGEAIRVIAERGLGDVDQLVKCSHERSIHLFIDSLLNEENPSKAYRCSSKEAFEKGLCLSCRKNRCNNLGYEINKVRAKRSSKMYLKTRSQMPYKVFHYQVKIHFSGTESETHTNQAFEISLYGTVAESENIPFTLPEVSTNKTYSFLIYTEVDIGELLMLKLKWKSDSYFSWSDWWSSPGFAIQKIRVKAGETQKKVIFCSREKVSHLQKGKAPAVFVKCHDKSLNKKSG
The experiment in a line: Inhibition of human LPL expressed in HEK293 cells using PED-A1 as substrate by spectrophotometry.

For series [6], the system named is Mus musculus. The series can be described thus: Increase in plasma HDL-C level in C57BL/6J HL-/- mouse at 100 mg/kg, ip administered for 2 days followed by a dose on 3rd day morning measured 1 hr post last dose relative to vehicle-treated control. The format is functional. The settings on record: route intraperitoneal. In outline:
as §2

Series [7] concerns the target T5, Endothelial lipase (Homo sapiens) (UniProt Q9Y5X9).
T5 sequence (whole entry): T2 sequence (Q9Y5X9 whole entry)
The series is described as §1. The format is cell-based.

In series [8] the test system is Mus musculus. The experiment in a line: Inhibition of EL in C57BL/6J HL-/- mouse assessed as elevated plasma HDL-C level at 30 to 100 mg/kg, ip bid for 2 days followed by a dose on 3rd day morning measured 1 hr post last dose. The format is functional, organism-based. The essentials:
as §2

Series [9] addresses Endothelial lipase (Mus musculus) (UniProt Q9WVG5). The series can be described thus: Inhibition of EL in C57BL/6J HL-/- mouse assessed as elevated plasma phospholipid level at 30 to 100 mg/kg, ip bid for 2 days followed by a dose on 3rd day morning measured 1 hr post last dose.

As usually defined, the IC50 is the concentration that gives 50% inhibition. A lower IC50 goes with greater potency.

On to `O=C(NCCCCCCc1ccccc1)OCc1ccccc1F`, for which the IC50 against Endothelial lipase [1] was > 33 µM.
On to `O=C(NCCCCCOc1cc(F)cc(F)c1)SCc1nnc(-c2ccccc2)o1`, for which, at Endothelial lipase [2], the 50% inhibitory concentration (IC50) amounted to 0.023 µM.
The compound `O=C(NCCCCCCc1ccccc1)Oc1ccccc1F` had an IC50 against Endothelial lipase [1] of 0.47 µM.
Regarding `O=C(NCCCCCCc1ccccc1)SCc1ccccc1F`, the values for the Activity with Mus musculus [3], in the series on Mus musculus [5] and with Mus musculus [6] were 23%, 37% and 77%, respectively. In the series on Plasma, the Drug uptake entry was “Dose-dependent effect”. The half-inhibitory concentration (IC50) in [4] was determined as 1.36 µM; at Lipoprotein lipase, 1.69 µM; against Endothelial lipase [1], 0.68 µM. In addition, the inhibition entry in series [7] is “Active”. The result (in the series with Mus musculus [8]; in series [9]) was Active.
